Experimental data: ChEMBL document CHEMBL3526065, “Metabolism of [6]-shogaol in mice and in cancer cells” (Drug Metab Dispos, 2012)

Legend:
[1] = Drug level in mouse CL-13 cells treated with 10 uM [6]-shogaol after 24 hrs by HPLC-ECD analysis; type: ADME, cell-based; conditions: cl-13, 24 h
How it was run: (§1)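 Cells (1.0 × 10⁶) attached 24 h in six-well plates, then exposed to 10 μM final in McCoy's 5A with 10% FBS. Extracted with equal volume acetonitrile, diluted 5-fold, analysed by HPLC with electrochemical detection.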

[2] = Drug level in C57BL/6J mouse feces treated with [6]-shogaol at 200 mg/kg, po by HPLC-ECD analysis relative to control; type: ADME, organism-based; parameters: dose 200 mg/kg, route oral; conditions: in vivo
How it was run: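 Female C57BL/6J mice gavaged once with 200 mg/kg in corn oil, or corn oil alone (n = 5 each). 24-h feces collected in metabolic cages. Feces extracted by sonication 90 min in MeOH/H2O (50/50) + 0.1% acetic acid, centrifuged, diluted fivefold. Analysed by HPLC with electrochemical array detection (Gemini C18, phosphate/acetonitrile/THF gradient), compared against vehicle controls.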

[3] = Drug level in human HCT116 cells treated with 10 uM [6]-shogaol after 24 hrs by HPLC-ECD analysis; type: ADME, cell-based; conditions: hct-116, 24 h; how it was run: as §1
[4] = tested on: HT-29; assay: Drug level in human HT-29 cells treated with 10 uM [6]-shogaol by HPLC-ECD analysis; type: ADME, cell-based; how it was run: as §1
[5] = Drug level in human H1299 cells treated with 10 uM [6]-shogaol after 24 hrs by HPLC-ECD analysis; type: ADME, cell-based; conditions: nci-h1299, 24 h; how it was run: as §1
[6] = Drug level in mouse CL-13 cells treated with 10 uM [6]-shogaol by HPLC-ECD analysis; type: ADME, cell-based; how it was run: as §1
[7] = Cytotoxicity against human HCT116 cells assessed as growth inhibition after 24 hrs by MTT assay; type: functional, cell-based; conditions: HCT-116, 24 h
How it was run: (§2)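 Cells seeded at 3000/well, attached 24 h at 37°C, then exposed to test agents (0–80 μM, 0.1% DMSO final) for 24 h in McCoy's 5A with 10% FBS. Medium replaced with 2.41 mM MTT for 3 h at 37°C; formazan dissolved in DMSO, absorbance 550 nm. Viability as percentage of DMSO control; mean ± S.D., n = 6.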

[8] = Cytotoxicity against human H1299 cells assessed as growth inhibition after 24 hrs by MTT assay; type: functional, cell-based; conditions: NCI-H1299, 24 h; how it was run: as §2
[9] = tested on: HCT-116; assay: Induction of apoptosis in human HCT116 cells assessed as apoptotic cells at 40 uM after 24 hrs by TUNEL assay; type: functional
How it was run: (§3)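 HCT-116 or H-1299 cells seeded at 1.0 × 10⁵/well, after 24 h exposed for 24 h to compound (10–80 μM) or DMSO control. Cells were proteinase K-pretreated, formaldehyde-fixed, and slide-mounted for peroxidase TUNEL staining. Ten fields per slide counted at 400×; brown-nucleus cells given as percentage of total cells; mean ± S.E., n = 10.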

[10] = tested on: NCI-H1299; assay: Induction of apoptosis in human H1299 cells assessed as apoptotic cells at 40 uM after 24 hrs by TUNEL assay; type: functional; how it was run: as §3
[11] = tested on: HCT-116; assay: Induction of apoptosis in human HCT116 cells assessed as apoptotic cells at 80 uM after 24 hrs by TUNEL assay; type: functional; how it was run: as §3
[12] = tested on: NCI-H1299; assay: Induction of apoptosis in human H1299 cells assessed as apoptotic cells at 80 uM after 24 hrs by TUNEL assay; type: functional; how it was run: as §3

Compound | Drug metabolism [1] | Drug excretion [2] | Drug metabolism [3] | Drug metabolism [4] | Drug metabolism [5] | Drug metabolism [6] | IC50 [7] | IC50 [8] | Activity [9] | Activity [10] | Activity [11] | Activity [12]
CCCCCCCC(O)CCc1ccc(O)c(OC)c1 (stereo not drawn) | metabolite_detected | metabolite_detected | metabolite_detected | metabolite_detected | metabolite_detected | metabolite_detected | 82.2 µM | 77.7 µM | 9.6% | 7.4% | 16.9% | 15.4%
CCCCCCCC(=O)CCc1ccc(O)c(O)c1 | – | metabolite_detected | – | – | – | – | – | – | – | – | – | –
